Source: PubChem
EP2 antag: inhibitors of human EP2 prostaglandin E2 receptor. C6 glioma cells expressing human EP2, cAMP TR-FRET; cells stimulated with saturating PGE2. inhibition, % at 25 µM. 0.52% of 260,000 active;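 active means percent inhibition above 40 after rounding to a whole number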;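 further: rat C6 glioma host cells with rolipram phosphodiesterase inhibitor present; the protocol text gives 20 µM as final concentration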
Furin inh: blocks human furin protease activity. 0.061% of 220,000 active. purified furin, fluorogenic substrate cleavage. inhibition, % at 20 µM or 30 µM. P09958. AID 463115; in the data active means inhibition above about 25%
EP2 mod: modulators of human EP2 prostaglandin E2 receptor | EP2-expressing cells, cAMP HTRF FRET, PGE2 co-stimulation | 0.83% of 260,000 active | induction, % at 25 µM | AID 940;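 active means compounds whose cAMP rise, as percent of the full-agonist control response, exceeds 60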;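 further: rat C6 glioma line stably carrying human EP2 under a CMV promoter; the protocol text gives 20 µM as final concentration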
GASC-1 inh: inhibitors of human GASC-1 (JMJD2C) demethylase | Q9H3R0 | GST-JMJD2C(1-420) H3K9me3 demethylation, DELFIA europium | inhibition, % at 2.35 µM | 0.069% of 330,000 active;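 active means more than half of a compound's replicate wells show inhibition beyond 50%, single wells judged on their own value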;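 further: signal counts dimethyl H3K9 product captured on neutravidin plate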
NR2E3 ag-1: activates human photoreceptor nuclear receptor NR2E3 | Q9Y5X4 | inhibition of corepressor binding, % at 4.78 µM | GST-NR2E3/biotin-RetCOR TR-FRET, 1536-well | 0.12% of 320,000 active;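 active means percent inhibition above the cutoff of mean plus 3 SD of all tested compounds, set per screening campaign, cut at about 20% in these data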
Target sequence (Q9Y5X4 whole entry, looked up): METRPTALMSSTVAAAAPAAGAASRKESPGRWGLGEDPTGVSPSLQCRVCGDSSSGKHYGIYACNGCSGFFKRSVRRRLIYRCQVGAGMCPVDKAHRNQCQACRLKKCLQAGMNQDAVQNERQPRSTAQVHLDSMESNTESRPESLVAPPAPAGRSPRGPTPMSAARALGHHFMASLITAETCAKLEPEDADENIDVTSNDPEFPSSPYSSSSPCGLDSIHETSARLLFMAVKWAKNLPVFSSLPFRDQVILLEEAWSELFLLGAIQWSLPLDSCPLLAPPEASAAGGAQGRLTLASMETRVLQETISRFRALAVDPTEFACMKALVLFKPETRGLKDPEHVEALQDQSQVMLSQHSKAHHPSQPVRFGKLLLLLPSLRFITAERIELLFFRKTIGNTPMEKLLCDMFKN
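Format: 1536-well format; test system: GST-NR2E3 and biotin-RetCOR proteins; read-out basis: percent inhibition of TR-FRET ratio; timing: 5 h incubation at 4 °C; detection: time-resolved FRET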
NR2E3 ag-2: human photoreceptor-specific nuclear receptor agonism. 0.35% of 360,000 active. Q9Y5X4. inhibition of corepressor binding, % at 3.98 µM. CHO-S Gal4-NCOR/VP16-NR2E3 two-hybrid, luciferase;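 active means inhibition above the mean of all tested compounds plus 3 SD, cut at about 70% in these data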;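 further: higher means lower luciferase signal from less NR2E3 corepressor binding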
NR2E3 agonist cf: confirmation of human NR2E3 nuclear receptor agonists | shares compounds with NR2E3 ag-1 | cell-free NR2E3 corepressor release, TR-FRET, 5 h | activation (reported as inhibition), % at 3.98 µM | 39% of 360 active | AID 2379; in the data active means activation above about 20%
PPARg-NCOR2 ctr: counter-screen for NR2E3 agonists: human PPARgamma-NCOR2 interaction agonists | shares compounds with NR2E3 ag-1 | TR-FRET PPARg-NCOR2 coregulator interaction, biochemical | inhibition, % at 3.98 µM | 45% of 360 active; in the data active means inhibition above about 20%
Numbers stand for hits; i = inactive; nt = no result shown. Hits are enriched below; roughly 1.3% of the tested compounds scored in any of these assays.

SMILES	EP2 antag	Furin inh	EP2 mod	GASC-1 inh	NR2E3 ag-1	NR2E3 ag-2	NR2E3 agonist cf	PPARg-NCOR2 ctr
C=CCn1c(NS(=O)(=O)c2ccccc2)c(S(=O)(=O)c2ccc(C)cc2)c2nc3ccccc3nc21	i	i	i	i	43.8	i	i	88.4
Nc1cc(-c2cccs2)nn(CC(=O)Nc2ccccc2F)c1=O	i	nt	i	nt	nt	nt	nt	nt
O=C(Nc1ccc(S(=O)(=O)N2CCCCC2)cc1)c1cccc(F)c1	i	nt	i	nt	nt	nt	nt	nt
COC(=O)c1sc(NC(=S)NNC(=O)c2c(Br)c(C)nn2C)c(C(=O)OC)c1C	nt	nt	nt	i	62.4	i	i	i
O=C(Nc1cccnc1)OCCc1ccccn1	i	nt	i	nt	nt	nt	nt	nt
Cc1ccc2cc(CN(CCCN3CCOCC3)C(=O)NCc3ccccc3)c(=O)[nH]c2c1C	i	nt	i	nt	nt	nt	nt	nt
CCOCCCNCc1cc2c(-c3cccc(F)c3)nn(-c3ccccc3)c2[nH]c1=O	i	nt	i	nt	nt	nt	nt	nt
CCCn1c(NCc2ccc(OC)c(OC)c2)nc2ccccc21	i	nt	i	nt	nt	nt	nt	nt
Cc1ccc(-c2cc(C(=O)O)c3cc(Br)ccc3n2)o1	i	i	i	i	31.2	i	24.2	36.4
CC(=O)Nc1ccc(NC2=C/C(=N/S(=O)(=O)c3cccs3)c3ccccc3C2=O)cc1	i	i	i	i	i	i	nt	nt
COc1ccc(C(CNC(=O)COc2cccc(C(F)(F)F)c2)N2CCCC2)cc1 (stereo unspecified)	nt	nt	nt	i	31.6	i	i	i
N#CC(=C(O)CN1CCN(c2ccccc2F)CC1)c1nc(-c2ccc(Cl)cc2)cs1	nt	nt	nt	nt	nt	i	nt	nt
N#CC(=Cc1ccc(O)cc1)C(N)=C(C#N)C#N	nt	nt	nt	nt	22.7	i	i	i
CCc1ccc(S(=O)(=O)n2c(C)nc3ccccc32)cc1	nt	nt	nt	i	i	i	nt	nt
COCCn1cc(CN2CCC(O)(c3ccccc3C)CC2)c2ccccc21	i	nt	i	nt	nt	nt	nt	nt
O=C(O)c1c(C(=O)N2N=C3/C(=C/c4ccccc4)CCCC3C2c2ccccc2)cccc1[N+](=O)[O-] (stereo unspecified)	i	i	i	i	i	i	nt	nt
COC(=O)c1ccc(S(=O)(=O)N2CCCCCC2)cc1	i	i	i	i	i	i	nt	nt
CC(=O)c1sc2nc(SCC(=O)NCCc3ccccc3)[nH]c(=O)c2c1C	nt	nt	nt	i	31.7	i	i	19.8
O=C(NCCCO)c1ccc2nc(-c3ccco3)c(-c3ccco3)nc2c1	i	i	i	nt	nt	i	nt	nt
O=C(O)CCc1ccc(-c2ccc(Br)cc2)o1	i	i	i	i	34.6	i	36.3	32.2
c1ccc(-n2ncc3c2ncn2nc(-c4ccco4)nc32)cc1	nt	i	i	i	47.8	i	i	58.9
Cc1ccc(O)c(C2=Nc3ccccc3N=C(c3ccco3)C2)c1	i	i	63.0	i	30.5	i	i	i
COc1ccc(-c2c(C)sc(NC(=O)c3ccnn3C)c2C#N)cc1	i	i	i	i	29.9	i	i	20.9
Cc1ccc(-c2c3c([nH]c(=S)c2C#N)CCCC3)o1	i	i	i	i	48.6	i	82.3	75.0
C=C(C)COc1cccc(CN2CCC(O)(c3ccc4c(c3)OCO4)CC2)c1	i	nt	i	nt	nt	nt	nt	nt
SMILES	EP2 antag	Furin inh	EP2 mod	GASC-1 inh	NR2E3 ag-1	NR2E3 ag-2	NR2E3 agonist cf	PPARg-NCOR2 ctr
Cc1cc(N)n2ncc(-c3ccccc3)c2n1	i	i	i	i	i	i	nt	nt
Cc1ccc(C2C(C(N)=S)=C(N)OC3=C2C(=O)CC(C)(C)C3)cc1 (stereo unspecified)	i	i	i	i	26.4	i	i	64.8
COC(=O)Sc1nnc(-c2ccc(Br)cc2)o1	45.2	i	i	i	27.0	nt	22.4	34.8
COC(=O)c1cc2sc(Cl)cc2n1Cc1nc(-c2ccccc2)oc1C	i	i	i	i	25.4	i	i	i
CCc1nc(N2CCOCC2)ncc1C(=O)NC(C)c1ccc2c(c1)CCC2 (stereo unspecified)	i	nt	i	nt	nt	nt	nt	nt
N#CC(C#N)=C1NC(N)=C(C#N)C(c2ccccc2)=C1C#N	nt	nt	nt	i	47.7	i	44.8	40.4
Cc1ccc(C2C(C#N)=C(N)SC(N)=C2C#N)o1	i	i	i	i	32.0	nt	23.8	35.0
Cc1nc(-c2ccc(Br)cc2)ccc1C(=O)O	i	i	i	i	24.7	i	i	i
O=C(NC1CCNCC1)c1ccco1	i	nt	i	nt	nt	nt	nt	nt
O=C1c2cccc3c([N+](=O)[O-])ccc(c23)C(=O)N1CCc1ccccn1	i	i	i	i	i	i	nt	nt
CCc1cccc(NC(=O)CCCCCC2NC(=O)NC2C)c1 (stereo unspecified)	i	i	i	i	86.0	i	90.3	91.7
COc1cccc(CNC(=O)COC(=O)/C(C#N)=C/c2ccc(N(C)C)cc2)c1	nt	nt	nt	i	30.7	i	36.0	35.5
CC(OC(=O)c1cccs1)C(=O)NC(C)(C)C (stereo unspecified)	i	nt	i	nt	nt	nt	nt	nt
CC(=O)Nc1ccc(NC(=O)CSc2nnc(Cn3nnc4ccccc43)n2C)cc1	i	nt	i	nt	nt	nt	nt	nt
CN(CC(=O)NCCC1=CCCCC1)S(=O)(=O)c1ccc2c(c1)c(=O)n(C)c(=O)n2C	i	i	i	nt	24.5	i	i	i
CCc1sc(C(=O)Nc2cc(Cl)ccc2N2CCCCC2)cc1C	i	i	i	i	i	i	nt	nt
N#CC1=C(N)SC(N)=C(C#N)C1c1c(Cl)cccc1Cl	i	i	i	i	40.0	i	i	25.7
CC(C)C1Cc2ccccc2-c2[nH]c(=S)[nH]c(=O)c21 (stereo unspecified)	nt	nt	nt	i	20.3	i	21.0	26.2
Cn1nc(C(=O)N2CCC(C(N)=O)CC2)c2c1-c1ccccc1SC2	nt	nt	nt	i	26.7	i	i	i
CCOC(=O)/C(=N/Nc1ccccc1)c1csc(Nc2ccccc2)n1	i	i	i	i	i	i	nt	nt
Cc1c2cc(O)c(=O)cc-2oc2cc(O)c(O)cc12	i	i	i	i	39.5	i	20.3	i
COc1ccc(CC(=O)Nc2nc3ccc(S(C)(=O)=O)cc3s2)cc1OC	i	nt	i	nt	nt	nt	nt	nt
O=C(NCCC1=CCCCC1)c1ccc(Cl)c(S(=O)(=O)N2CCOCC2)c1	i	i	i	i	i	i	nt	nt
CCn1cc(C(=O)O)c(C)n1	i	nt	i	nt	nt	nt	nt	nt
COc1cccc(C2(NC(=O)c3cccc(-n4cnnn4)c3)CCCC2)c1	i	nt	i	nt	nt	nt	nt	nt
CCN(CC)C(=O)c1sc(NC(=O)c2ccc(C)cc2)c(C(=O)OC)c1C	i	nt	i	nt	nt	nt	nt	nt
COc1ccc(N2CCN(CC(=O)Nc3ccc(Cl)cc3)CC2)cc1	i	nt	i	nt	nt	nt	nt	nt
